The source made the active and inactive calls. The calls are words filed in the database; no cut-off is given here. Where only a bound is given, the exact number is not on record here.

For one data set, the target named is Cytochrome P450 3A4 (Homo sapiens, UniProt P08684). The data set can be described thus: Induction of CYP3A4 in human hepatocytes. The class given is ADME, cell-based, Hepatocyte. Put shortly:
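Cryopreserved hepatocytes from 3 human donors were cultured on collagen for 3 days, then dosed daily in fresh medium with 1, 10 or 100 μM compound, vehicle, or rifampin as positive control. CYP3A4 activity was read 24 h after the last dose using testosterone as probe substrate, analysed by LC/MS/MS. Induction is expressed as % of positive control; >40% in any donor counts as a potential inducer.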

Data set [1] addresses Voltage-gated inwardly rectifying potassium channel KCNH2 (Homo sapiens, UniProt Q12809). The data set can be described thus: Inhibition of human ERG.
The next data set concerns the target Cytochrome P450 2C9 (Homo sapiens, UniProt P11712). The data set can be described thus: Inhibition of CYP2C9 (unknown origin). Type of data set: ADME.
Data set [2] in a line: Volume of distribution at steady state in beagle dog at 10 mg/kg, iv. As to conditions: in vivo, read-out: Vdss. The class given is ADME, organism-based, Canis lupus familiaris. The arrangement: dose 10 mg/kg, route intravenous.
Data set [3] relates to Rattus norvegicus. The data set can be described thus: Oral bioavailability in Sprague-Dawley rat at 50 mg/kg. Type of data set: ADME, organism-based. Conditions: in vivo. Summed up: (§1)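 Sprague–Dawley rats (n = 3) were dosed orally with an emulsion in 30% Labrafil. Blood was sampled from 0 to 24 h (0, 5, 15, 30 min; 1, 2, 4, 8, 24 h). Bioavailability was derived against the IV arm.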

Data set [4] in a line: Volume of distribution at steady state in Sprague-Dawley rat at 10 mg/kg, iv. Type of data set: ADME, organism-based. The arrangement: dose 10 mg/kg, route intravenous. As to conditions: in vivo, read-out: Vdss.
Data set [5] is described as follows: Tmax in beagle dog at 30 mg/kg, po. The class given is ADME, organism-based, Canis lupus familiaris. Details: dose 30 mg/kg, route oral. Conditions: in vivo. Summed up: (§2)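 Beagles (n = 3) were given an oral emulsion in 30% Labrafil. Blood was collected at 0, 5, 15 and 30 min and at 1, 2, 4, 8 and 24 h. Bioavailability was derived relative to IV dosing.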
The subject of data set [6] is Canis familiaris. As to the kind of experiment: Total unbound Cmax in beagle dog at 30 mg/kg, po. Type of data set: ADME, organism-based, Canis lupus familiaris. The arrangement: dose 30 mg/kg, route oral. As to conditions: in vivo. Put shortly:
as §2

For data set [7], the system named is Canis familiaris. The data set can be described thus: Total unbound AUC (0 to infinity) in beagle dog at 30 mg/kg, po. The arrangement: dose 30 mg/kg, route oral. The class given is ADME, organism-based, Canis lupus familiaris. Conditions: in vivo. Put shortly:
as §2

Data set [8] concerns Rattus norvegicus. As to the kind of experiment: Total unbound AUC (0 to infinity) in Sprague-Dawley rat at 50 mg/kg, po. Type of data set: ADME, organism-based. Details: dose 50 mg/kg, route oral. As to conditions: in vivo. Put shortly: as §1
The test system of data set [9] is Canis familiaris. The data set can be described thus: Total unbound AUC (0 to infinity) in beagle dog at 10 mg/kg, iv. The class given is ADME, organism-based, Canis lupus familiaris. The arrangement: dose 10 mg/kg, route intravenous. Conditions: in vivo.
The nature of data set [10]: Terminal half life in Sprague-Dawley rat at 50 mg/kg, po. The class given is ADME, organism-based. Details: dose 50 mg/kg, route oral. Conditions: in vivo, read-out: beta t1/2 (converted). Summed up:
as §1

The nature of data set [11]: Volume of distribution at steady state in CD1 mouse at 10 mg/kg, iv. Conditions: in vivo, read-out: Vdss. The arrangement: dose 10 mg/kg, route intravenous. The class given is ADME, organism-based. Put shortly: (§3)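 CD1 mice (n = 3 per compound) given 10 mg/kg as a single tail-vein injection in a pH 7.0 solution of 10% ethanol plus PEG400 (some compounds also with 10% DMSO). Blood was sampled at 0, 5, 15 and 30 min and 1, 2, 4, 8 and 24 h. Parameters were derived from the plasma concentration–time profiles.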

Data set [12] relates to Mus musculus. As to the kind of experiment: Oral bioavailability in CD1 mouse at 50 mg/kg. The class given is ADME, organism-based. Conditions: in vivo. Summed up: (§4)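 CD1 mice (n = 3 per compound) were dosed orally at 50 mg/kg as an aqueous emulsion in 30% Labrafil. Blood was drawn at 0, 5, 15 and 30 min and 1, 2, 4, 8 and 24 h. Bioavailability and other parameters were calculated from the plasma profiles and compared against the intravenous arm.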

Data set [13] in a line: AUClast in CD1 mouse at 50 mg/kg, po. The class given is ADME, organism-based. Details: time 0 - last, dose 50 mg/kg, route oral. As to conditions: plasma. Put shortly: as §4
Data set [14] relates to Mus musculus. The data set can be described thus: Total unbound Cmax in CD1 mouse at 50 mg/kg, po. Type of data set: ADME, organism-based. Details: dose 50 mg/kg, route oral. As to conditions: in vivo.
Data set [15] has as its target T1, Glucocorticoid receptor (Homo sapiens) (UniProt P04150).
T1 sequence (whole entry): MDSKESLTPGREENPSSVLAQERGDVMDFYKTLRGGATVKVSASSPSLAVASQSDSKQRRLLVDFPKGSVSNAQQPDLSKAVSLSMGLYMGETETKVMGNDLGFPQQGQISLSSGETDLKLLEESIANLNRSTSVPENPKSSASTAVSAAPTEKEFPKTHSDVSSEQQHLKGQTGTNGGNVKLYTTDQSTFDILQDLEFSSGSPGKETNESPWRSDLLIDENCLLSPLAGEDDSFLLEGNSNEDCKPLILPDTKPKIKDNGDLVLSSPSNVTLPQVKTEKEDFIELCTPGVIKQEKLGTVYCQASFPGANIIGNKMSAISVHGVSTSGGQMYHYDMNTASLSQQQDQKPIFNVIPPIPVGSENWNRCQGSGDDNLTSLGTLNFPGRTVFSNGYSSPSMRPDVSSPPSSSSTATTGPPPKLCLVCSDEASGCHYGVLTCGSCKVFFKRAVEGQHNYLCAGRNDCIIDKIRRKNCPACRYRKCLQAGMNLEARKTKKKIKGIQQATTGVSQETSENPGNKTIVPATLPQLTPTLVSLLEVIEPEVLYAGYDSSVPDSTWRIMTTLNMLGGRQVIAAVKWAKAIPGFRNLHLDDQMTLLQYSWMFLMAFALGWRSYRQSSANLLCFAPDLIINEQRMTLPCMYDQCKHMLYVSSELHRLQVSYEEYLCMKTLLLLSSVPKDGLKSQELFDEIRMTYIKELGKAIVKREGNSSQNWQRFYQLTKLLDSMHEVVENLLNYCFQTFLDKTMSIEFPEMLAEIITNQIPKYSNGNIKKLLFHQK
As to the kind of experiment: Transactivation of glucocorticoid receptor in HEK293 cells co-transfected with GRE assessed as induction of GRE-dependent gene expression at 100 ug/ml after 6 hrs by luciferase reporter gene assay. Type of data set: cell-based. Summed up: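 HEK-293 cells stably transfected with a GRE-driven luciferase reporter were exposed to drug at 0.01–100 μg/ml for 6 h. Cells were washed with PBS and lysed, and luciferase activity was measured by luminometer.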
A general note: In a reporter assay the amount or activity of a reporter protein is the signal.

Data set [16] relates to Mus musculus. As to the kind of experiment: Total unbound AUC (0 to infinity) in CD1 mouse at 10 mg/kg, iv. Details: dose 10 mg/kg, route intravenous. As to conditions: in vivo. The class given is ADME, organism-based.
Data set [17] is described as follows: Terminal half life in CD1 mouse at 10 mg/kg, iv. Type of data set: ADME, organism-based. Details: dose 10 mg/kg, route intravenous. As to conditions: in vivo, read-out: beta t1/2 (converted). Put shortly:
as §3

Data set [18] can be described thus: Terminal half life in CD1 mouse at 50 mg/kg, po. Conditions: in vivo, read-out: beta t1/2 (converted). Details: dose 50 mg/kg, route oral. Type of data set: ADME, organism-based. Summed up: as §4
A short description of data set [19]: Terminal half life in Sprague-Dawley rat at 10 mg/kg, iv. The class given is ADME, organism-based. The arrangement: dose 10 mg/kg, route intravenous. Conditions: in vivo, read-out: beta t1/2 (converted).
Another data set has as its system C2C12. As to the kind of experiment: Cytotoxicity against mouse C2C12 cells assessed as cell viability at 0.01 to 100 ug/mL after 24 hrs by MTT assay. Conditions: c2c12, 24 h. Type of data set: cell-based. Put shortly:
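MTT viability run on C2C12 cells grown and treated alongside the NF-κB reporter plates, with drug at 0.01–100 µg/ml and DMSO vehicle. Viability is expressed as percent of untreated cells. A one-way repeated-measures ANOVA tested for a concentration effect.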
Background: Formazan colour is commonly taken as a measure of viable cells.

Cytochrome P450 3A4, sequence (P08684 whole entry): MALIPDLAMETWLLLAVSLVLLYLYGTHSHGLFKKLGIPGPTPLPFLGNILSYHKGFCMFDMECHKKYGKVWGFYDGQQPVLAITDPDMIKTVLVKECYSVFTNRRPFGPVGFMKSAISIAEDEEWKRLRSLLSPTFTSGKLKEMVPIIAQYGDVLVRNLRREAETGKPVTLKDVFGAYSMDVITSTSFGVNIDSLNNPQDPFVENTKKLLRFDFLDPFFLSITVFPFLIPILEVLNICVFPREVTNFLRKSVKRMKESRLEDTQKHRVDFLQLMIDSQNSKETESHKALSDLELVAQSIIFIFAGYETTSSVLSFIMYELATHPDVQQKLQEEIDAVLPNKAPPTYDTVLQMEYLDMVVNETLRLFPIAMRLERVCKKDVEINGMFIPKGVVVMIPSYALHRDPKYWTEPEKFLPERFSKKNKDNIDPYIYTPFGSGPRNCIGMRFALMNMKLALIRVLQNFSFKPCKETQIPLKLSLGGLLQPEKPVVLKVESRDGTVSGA
Cytochrome P450 2C9, sequence (P11712 whole entry): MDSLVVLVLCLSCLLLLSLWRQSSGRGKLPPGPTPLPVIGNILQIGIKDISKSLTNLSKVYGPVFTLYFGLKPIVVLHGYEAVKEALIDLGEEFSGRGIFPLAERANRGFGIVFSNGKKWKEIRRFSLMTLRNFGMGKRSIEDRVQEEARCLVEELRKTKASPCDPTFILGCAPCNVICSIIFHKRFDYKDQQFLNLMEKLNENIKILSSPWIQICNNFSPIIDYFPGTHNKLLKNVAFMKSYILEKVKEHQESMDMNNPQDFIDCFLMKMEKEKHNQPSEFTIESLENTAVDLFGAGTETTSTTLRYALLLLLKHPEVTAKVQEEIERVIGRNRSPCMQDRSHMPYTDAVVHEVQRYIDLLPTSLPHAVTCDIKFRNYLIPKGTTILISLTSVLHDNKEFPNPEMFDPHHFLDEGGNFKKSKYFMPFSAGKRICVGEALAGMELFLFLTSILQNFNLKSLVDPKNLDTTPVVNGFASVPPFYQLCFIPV
Voltage-gated inwardly rectifying potassium channel KCNH2, sequence (Q12809 whole entry): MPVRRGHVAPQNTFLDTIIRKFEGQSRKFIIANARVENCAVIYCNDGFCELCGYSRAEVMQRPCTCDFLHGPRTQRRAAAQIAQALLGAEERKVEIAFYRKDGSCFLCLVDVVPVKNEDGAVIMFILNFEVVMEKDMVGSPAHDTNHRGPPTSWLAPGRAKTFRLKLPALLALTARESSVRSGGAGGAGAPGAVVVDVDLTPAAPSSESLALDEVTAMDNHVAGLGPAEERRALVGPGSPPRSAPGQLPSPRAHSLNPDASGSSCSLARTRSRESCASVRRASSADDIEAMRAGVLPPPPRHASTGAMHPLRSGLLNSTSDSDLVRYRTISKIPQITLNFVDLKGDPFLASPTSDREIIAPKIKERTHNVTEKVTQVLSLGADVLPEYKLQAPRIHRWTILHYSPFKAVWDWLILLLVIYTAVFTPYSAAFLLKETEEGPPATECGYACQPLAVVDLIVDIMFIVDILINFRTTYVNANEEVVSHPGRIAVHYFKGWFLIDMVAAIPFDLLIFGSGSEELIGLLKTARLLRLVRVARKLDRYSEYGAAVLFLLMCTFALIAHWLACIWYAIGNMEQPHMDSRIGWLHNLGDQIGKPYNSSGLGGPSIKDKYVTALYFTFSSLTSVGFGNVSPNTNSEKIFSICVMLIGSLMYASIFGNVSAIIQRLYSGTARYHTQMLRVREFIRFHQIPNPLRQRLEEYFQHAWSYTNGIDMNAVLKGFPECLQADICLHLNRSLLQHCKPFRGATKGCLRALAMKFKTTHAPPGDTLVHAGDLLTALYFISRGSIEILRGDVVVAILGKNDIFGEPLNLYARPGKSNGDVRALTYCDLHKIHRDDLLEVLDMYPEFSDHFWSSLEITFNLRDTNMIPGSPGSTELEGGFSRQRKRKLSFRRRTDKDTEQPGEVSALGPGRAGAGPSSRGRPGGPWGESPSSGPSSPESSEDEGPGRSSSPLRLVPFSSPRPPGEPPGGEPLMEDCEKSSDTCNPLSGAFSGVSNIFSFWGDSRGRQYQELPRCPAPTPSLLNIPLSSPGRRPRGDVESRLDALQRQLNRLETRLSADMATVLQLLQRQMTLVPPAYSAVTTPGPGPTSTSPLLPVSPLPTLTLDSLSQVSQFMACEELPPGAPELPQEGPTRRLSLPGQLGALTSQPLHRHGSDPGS

Consider `C[C@@H]1C[C@H]2[C@@H]3CCC4=CC(=O)C=C[C@]4(C)C3=CC[C@]2(C)[C@@]1(O)C(=O)CO` [VAMOROLONE], for which the Activity at Cytochrome P450 3A4 was 24%; in the data set with C2C12 it was “Non-toxic”. The half-maximal inhibitory concentration (IC50) (as a rule, the midpoint of a concentration-inhibition curve) in data set [1] was 20 µM; on Cytochrome P450 2C9, more than 50 µM. Further, the Vd was 1.93 L/kg in data set [2], 0.77 L/kg in data set [4] and 0.757 L/kg in data set [11]. Also, the F with Rattus norvegicus [3] is reported as 47.8%; in the data set on Mus musculus [12] it was 74.5%. For the same molecule, the time to peak (Tmax) – broadly, the time at which the peak concentration occurs – in data set [5] stood at 360 min. The fCmax with Canis familiaris [6] turned out to be 814 ng/mL; in the data set on Mus musculus [14], 6787 ng/mL. For the same molecule, the fAUC came to 10844 ng·h/mL in the data set with Canis familiaris [7], 19937 ng·h/mL in the data set with Rattus norvegicus [8], 6791 ng·h/mL in the data set with Canis familiaris [9] and 8842 ng·h/mL in the data set with Mus musculus [16]. Besides, the half-life in data set [10] is 137 min; in data set [17] it was 21.2 min; in data set [18], 40.7 min; in data set [19], 34.8 min. The AUC(0-t) (in general, exposure summed from dosing to a finite time, without extrapolation to infinity) in data set [13] was determined as 32900 ng·h/mL. Besides, the outcome in data set [15] was inactive.

(Values after ChEMBL document CHEMBL2346557 (Bioorg Med Chem, 2013).)
